The values that follow come from publication PMC4001804 (Journal of pharmaceutical sciences, 2014).

The conditions of data set [1]: 10 μg/kg (2.4 nmoles/kg) iv bolus dose; ref 10 (Jones et al.); cited from earlier work.
The nature of data set [2]: Single-dose subcutaneous serum pharmacokinetics, analysis of individual animals. Type of data set: in vivo, female Sprague-Dawley rats. A digest of the protocol: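 Three-month-old female rats (200–240 g), acclimated two weeks, n = 4, got one subcutaneous dose. Tail-vein blood was drawn at 0, 2, 5, 10, 20, 30, 60, 180 and 360 min, clotted at ambient temperature, spun 14,000 rpm 10 min refrigerated, and serum stored at −80°C. Immunoreactive hPTH(1-34) was measured by ELISA. Parameters came from individual animals; half-life was reported as geometric mean.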

On the set-up of data set [3]: species or system female Sprague-Dawley rats. To be noted: female, Sprague-Dawley, rat, in vivo.

Read-outs that look alike come from different tables or passages of the source.

As a reminder, the clearance is a measure of how efficiently the substance is removed, as volume per time. What is called half-life is the time needed for the level to fall by half in the phase considered. A low value points to fast loss. The term bioavailability denotes dose-corrected exposure relative to a reference, in per cent. Low readings indicate poor availability, high ones good availability. In the case of `CC[C@H](C)[C@H](NC(=O)[C@H](CCC(=O)O)NC(=O)[C@H](CO)NC(=O)[C@@H](NC(=O)[C@@H](N)CO)C(C)C)C(=O)N[C@@H](CCC(N)=O)C(=O)N[C@@H](CC(C)C)C(=O)N[C@@H](CCSC)C(=O)N[C@@H](Cc1cnc[nH]1)C(=O)N[C@@H](CC(N)=O)C(=O)N[C@@H](CC(C)C)C(=O)NCC(=O)N[C@@H](CCCCN)C(=O)N[C@@H](Cc1cnc[nH]1)C(=O)N[C@@H](CC(C)C)C(=O)N[C@@H](CC(N)=O)C(=O)N[C@@H](CO)C(=O)N[C@@H](CCSC)C(=O)N[C@@H](CCC(=O)O)C(=O)N[C@@H](CCCN=C(N)N)C(=O)N[C@H](C(=O)N[C@@H](CCC(=O)O)C(=O)N[C@@H](Cc1c[nH]c2ccccc12)C(=O)N[C@@H](CC(C)C)C(=O)N[C@@H](CCCN=C(N)N)C(=O)N[C@@H](CCCCN)C(=O)N[C@@H](CCCCN)C(=O)N[C@@H](CC(C)C)C(=O)N[C@@H](CCC(N)=O)C(=O)N[C@@H](CC(=O)O)C(=O)N[C@H](C(=O)N[C@@H](Cc1cnc[nH]1)C(=O)N[C@@H](CC(N)=O)C(=O)N[C@@H](Cc1ccccc1)C(=O)O)C(C)C)C(C)C` [PTH(1-34), teriparatide], the clearance was 98 mL/min/kg in data set [1] and 83 mL/min/kg in data set [3]. The same compound showed a half-life in data set [2] (female, Sprague-Dawley, rat, serum, sc, 19.4 nmoles/kg) of 59 min. The “Time by which serum concentrations returned to background levels” value in data set [2] (single sc dose 19.4 nmoles/kg) was no more than 6 h. The same compound displayed a bioavailability in data set [3] (sc) of 47%.
